Measurements gathered from unrelated publications.
Each line is one published result; the experiments were not run side by side. pEC50, pIC50: −log10 of the molar value.
Organism: Trypanosoma brucei
Effect on: parasite growth

Structure (SMILES)	assay	test system	setting	endpoint	value
Cc1nn(C)c2cc(N(C)c3ccnc(Nc4cccc(S(N)(=O)=O)c4)n3)ccc12				pEC50	6.50
COC(=O)C1CCN(C(=O)c2ccc(SCc3cnc4nc(N)nc(N)c4n3)nc2)CC1	resazurin		10 µM, 72 h	inhibition	16%
CS(=O)(=O)CCNCc1ccc(-c2ccc3ncnc(Nc4ccc(OCc5cccc(F)c5)c(C(F)(F)F)c4)c3c2)o1				pEC50	5.70
N=C(N)c1ccc(OCCCCCOc2ccc(C(=N)N)cc2)cc1	resazurin	RHODESIENSE STIB900		pIC50	8.74
Cc1ccc(C(=O)Nc2ccc(S(=O)(=O)O)c3cc(S(=O)(=O)O)cc(S(=O)(=O)O)c23)cc1NC(=O)c1cccc(NC(=O)Nc2cccc(C(=O)Nc3cc(C(=O)Nc4ccc(S(=O)(=O)O)c5cc(S(=O)(=O)O)cc(S(=O)(=O)O)c45)ccc3C)c2)c1	resazurin			pIC50	7.22
COc1ccc(C(=O)Nc2ccc(NC(=N)N)c(OCc3cc(OC)ccc3OC)c2)cc1				pIC50	6.10
COC(=O)C1CCN(C(=O)c2ccc(NCc3cnc4nc(N)nc(N)c4n3)cn2)CC1	resazurin		10 µM, 72 h	inhibition	10%
OC(c1ccccc1)c1ccccc1				pEC50	< 4.00
N=C(N)c1ccc(OCCCCCOc2ccc(C(=N)N)cc2)cc1				EC90	0.0062 µM
COc1c(Br)cc(Br)cc1CN[C@H]1CCCN(c2nc3nc(Cl)ccc3[nH]2)C1				pEC50	7.40
ClCCOC1c2ccccc2CCc2ccccc21				pEC50	4.55
Cc1ccc2nc(-c3ccc(F)c(F)c3)c(CN3CCN(C4CCCCC4)CC3)n2c1			48 h	EC90	> 20 µM
C[C@@H](Oc1cc(-n2cnc3ccc(OCC4CCN(C)CC4)cc32)sc1C(N)=O)c1ccccc1Cl				pEC50	7.80
COC(=O)C1CCN(C(=O)Cc2ccc(NCc3cnc4nc(N)nc(N)c4n3)cc2)CC1	resazurin		10 µM, 72 h	inhibition	23%
Fc1ccc(-c2ncn(C3CCNCC3)c2-c2ccnc(Oc3ccc(Oc4ccccc4)cc3)n2)cc1				pEC50	6.10
CCCOC(=O)C1CCN(C(=O)c2ccc(N(C)Cc3cnc4nc(N)nc(N)c4n3)cc2)CC1	resazurin		10 µM, 72 h	inhibition	51%

Structure (SMILES)	assay	test system	setting	endpoint	value
Cc1ccc2nc(-c3ccc(F)c(F)c3)c(CN3CCC(Cc4ccccc4)CC3)n2c1			48 h	pEC50	4.78
NC(=O)CN1C(=O)CNC2(C1=O)C1CC3CC(C1)CC2C3 (stereo not shown)			pH 7.4, blood stage	pIC50	3.70
Cc1c2ccc(N(C)c3ccnc(Nc4cccc(S(N)(=O)=O)c4)n3)cc2nn1C				pEC50	5.30
ClCCOC(c1ccccc1)c1ccccc1				pEC50	4.49
Cc1ccc2nc(-c3ccc(Cl)cc3)cn2c1			48 h	EC90	> 20 µM
N=C(N)c1ccc(OCCCCCOc2ccc(C(=N)N)cc2)cc1				pEC50	8.27
Nc1nccc(C#Cc2cncnc2Nc2ccc(OCc3cccc(F)c3)c(Cl)c2)n1				pEC50	5.50
CCOC(=O)C1CCN(C(=O)c2ccc(N(C)Cc3cnc4nc(N)nc(N)c4n3)cc2)CC1	resazurin		10 µM, 72 h	inhibition	47%
[O-][S+]1CCN(Cc2ccc(-c3ccc4ncnc(Nc5ccc(OCc6ccccc6)c(Cl)c5)c4c3)o2)CC1				pEC50	6.20
COc1ccc(CNC(=O)c2ccc(CNCc3cnc4nc(N)nc(N)c4n3)cc2)cc1OC	resazurin		10 µM, 72 h	inhibition	36%
O=C(Nc1ccnc(C(F)(F)F)c1)Nc1cccc2c1OC(F)(F)O2		RHODESIENSE STIB900		pIC50	4.85
CCOC(=O)C1CCCN1C(=O)c1ccc(NCc2cnc3nc(N)nc(N)c3n2)cc1 (stereo not shown)	resazurin		10 µM, 72 h	inhibition	30%
CC1CS(=O)(=O)CCN1/N=C/c1ccc([N+](=O)[O-])o1 (stereo not shown)				pIC50	5.46
COc1cc(Nc2ncc3c(C)nc(-c4cccc(Oc5ccccc5)c4)n3n2)cc(OC)c1OC				pEC50	6.10
C#CCN(Cc1cnc2nc(N)nc(N)c2n1)c1ccc(C(=O)N2CCC(C(=O)OC)CC2)cc1	resazurin		10 µM, 72 h	inhibition	23%
